We go through four compounds from PMC4503318 (Chemistry & biology, 2015).

Data set [1] addresses T1, PfLysRS (Plasmodium falciparum, UniProt Q8IDJ8). In words: Thermal shift assay, PfLysRS. The format is binding, P. falciparum.
The target in data set [2] is Pf-like human LysRS (Homo sapiens, UniProt Q15046, P300T/Q321V/T337S). Kind of data set: Thermal shift assay, Pf-like human LysRS. The data set is classed as binding. In short, it runs like this: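 Pf-like human LysRS (residues 70-584) was co-expressed in E. coli BL21(DE3) with His-tagged AIMP2/p38 1-36 and purified by Ni affinity and gel filtration. A 2× mix held 4 μM protein in Tris-HCl pH 8.0/NaCl/DTT, plus 40 μM test compound, 1 mM lysine, 40 μM ATP or 2 mM CaCl2. It sat 30 min at room temperature, then was chilled and mixed 1:1 with dye. Fluorescence was read during heating from 10 to 90 °C at 1 °C/min, averaging 8 curves. Tm was fitted by Levenberg-Marquardt. Kd was extrapolated to 25 °C, assuming 62760 J/mol binding enthalpy. Kd was not determined for negative ΔTm.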
Chain of Pf-like human LysRS (Q15046 70-584 P300T/Q321V/T337S): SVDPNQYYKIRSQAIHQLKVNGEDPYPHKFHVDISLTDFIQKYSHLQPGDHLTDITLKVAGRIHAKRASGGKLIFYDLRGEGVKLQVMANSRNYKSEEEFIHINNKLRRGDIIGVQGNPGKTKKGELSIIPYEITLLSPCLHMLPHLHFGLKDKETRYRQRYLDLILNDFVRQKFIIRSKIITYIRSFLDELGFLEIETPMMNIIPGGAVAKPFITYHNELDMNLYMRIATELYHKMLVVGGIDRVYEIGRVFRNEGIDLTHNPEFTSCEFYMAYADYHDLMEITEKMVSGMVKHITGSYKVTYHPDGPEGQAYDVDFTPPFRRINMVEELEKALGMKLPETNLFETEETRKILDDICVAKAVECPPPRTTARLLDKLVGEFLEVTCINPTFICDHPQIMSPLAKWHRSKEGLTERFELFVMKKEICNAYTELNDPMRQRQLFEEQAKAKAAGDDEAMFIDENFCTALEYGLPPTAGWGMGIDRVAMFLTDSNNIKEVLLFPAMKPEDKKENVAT
Chain of Pf-like human LysRS (Q13155 1-36 partner limits assumed): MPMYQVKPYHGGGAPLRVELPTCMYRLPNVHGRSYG

Data set [3] deals with HsLysRS (Homo sapiens, UniProt Q15046). Kind of data set: Thermal shift assay, HsLysRS. The data set is classed as binding.
Chain of HsLysRS (Q15046 70-584): as the sequence (Q15046 70-584 P300T/Q321V/T337S) above, with T231P, V252Q, S268T counted along it
Chain of HsLysRS (Q13155 1-36 partner limits assumed): as the sequence (Q13155 1-36 partner limits assumed) above
In data set [4] the test system is Colletotrichum gloeosporioides. The conditions noted are these: CP at 30 μM; ref Wang et al., 2013; cited from earlier work.
For data set [5], the system named is Colletotrichum acutatum. Particulars: CP at 30 μM; ref Wang et al., 2013; cited from earlier work.
The subject of data set [6] is blood- and liver- stage Plasmodium falciparum parasite forms. Particulars: Plasmodium parasites compared to mammalian cells; ref Hoepfner et al., 2012; cited from earlier work.
For data set [7], the system named is Phomopsis viticola. Particulars: CP at 30 μM; ref Wang et al., 2013; cited from earlier work.
In data set [8] the test system is Colletotrichum fragariae. Particulars: CP at 30 μM; ref Wang et al., 2013; cited from earlier work.
For data set [9], the system named is human cells. The conditions noted are these: ref Hoepfner et al., 2012; cited from earlier work.
Data set [10] addresses T1, PfLysRS. The conditions noted are these: yeast-growth-based assay; ref Hoepfner et al., 2012; cited from earlier work.
Data set [11] concerns yeast LysRS Q324V and T340S. The conditions noted are these: Q324V and T340S mutations of yeast LysRS; ref Hoepfner et al., 2012; cited from earlier work.
In data set [12] the test system is E. coli. Particulars: up to 100 μg/ml CP; ref Anke, 1979; cited from earlier work.
For data set [13], the system named is IleRS. The conditions noted are these: ref Hughes and Mellows, 1980; cited from earlier work.
Where [14] appears, read: Pf-like human LysRS, ligand alone (no lysine co-ligand for ATP/CP).
[15] abbreviates: Pf-like human LysRS, with lysine.
The mark [16] stands for this setting: HsLysRS, ligand alone (no lysine co-ligand for ATP/CP).
The mark [17] stands for this setting: PfLysRS, ligand alone (no lysine co-ligand), estimated from ΔTm, 25°C.

Where two headings read alike, the source gives them in different places.

Turning to `Nc1ncnc2c1ncn2[C@@H]1O[C@H](COP(=O)(O)OP(=O)(O)OP(=O)(O)O)[C@@H](O)[C@H]1O` [ATP], the ΔTm in [1] (PfLysRS, with lysine) is 0.6 °C; in data set [2] (setting [14]), -0.9 °C; in data set [2] (setting [15]) it was 0.9 °C; in data set [3] (setting [16]), -0.2 °C; in data set [3] (HsLysRS, with lysine) it was 0.9 °C. Further, the Kd was 2.2 µM in [2] (Pf-like human LysRS, with lysine, estimated from ΔTm, 25°C) and 2.8 µM in data set [3] (HsLysRS, with lysine, estimated from ΔTm, 25°C).

`C[C@H]1CCC[C@H](C[C@H]2Cc3cc(O)cc(O)c3C(=O)O2)O1` [CP, cladosporin]: the Kd is about 0.0024 µM in data set [1] (PfLysRS, K-CP (with lysine)); 1.5 µM in [1] (setting [17]); 0.0024 µM in data set [1] (PfLysRS, with lysine, estimated from ΔTm, 25°C); 2.1 µM in data set [2]; 3.3 µM in [3]. The “binding affinity tighter than in HsLysRS” value in [1] (PfLysRS vs HsLysRS, with lysine) was found to be 1375 fold. Besides, the “stabilization by CP together with lysine relative to CP-alone” value in [1] (PfLysRS, 17.1 °C vs 2.4 °C) came to 7 fold. Besides, the “stabilization effect with non-cognate amino acids” value in [1] (PfLysRS, CP, lysine replaced with any of the other 19 non-cognate amino acids) is recorded as “did not yield stabilization effect”. Further, in data set [1] (PfLysRS, Kd with lysine vs no lysine), the “increase of binding affinity by the presence of lysine” value stood at 625 fold. Further, the ΔTm at 40 µM in data set [1] (read-out: ΔTm) worked out at 2.4 °C. For the same compound, the inhibition of growth entry in data set [4], in [5], in data set [7] and in data set [8] was “over 80%” throughout. In addition, in [6], the “selectivity index (IC50/CC50)” value is recorded as over 111. Further, the “stabilization effect (melting temperature)” value was under 2 °C in [2] (Pf-like human LysRS, CP even with the presence of lysine) and under 2 °C in data set [3] (HsLysRS, CP even with the presence of lysine). Also, the ΔTm in data set [2] (setting [14]) is -1.1 °C; in data set [2] (setting [15]), 1.0 °C; in data set [3] (setting [16]), -0.8 °C; in [3] (HsLysRS, with lysine), 0.3 °C. In [9], the “effect on the growth of human cells” value is “little effect”. Further, in data set [10], the “potency against PfLysRS relative to HsLysRS or yeast LysRS” value was 1000 fold. Also, the “increase of sensitivity for CP inhibition” value in data set [11] is given as 40 fold. The “effect on growth of E. coli” value in data set [12] is given as “not affected”.

Consider `NCCCC[C@H](N)C(=O)O` [Lysine, L-lysine], for which the Kd in [1] (setting [17]) is 34.1 µM; in [3], 84.9 µM. In data set [1] (read-out: ΔTm), the ΔTm at 1000 µM was 2.7 °C. The ΔTm in data set [2] (setting [14]) is -0.2 °C; in data set [3], 0.1 °C.

Consider `C/C(=C\C(=O)OCCCCCCCCC(=O)O)C[C@@H]1OC[C@H](C[C@@H]2O[C@H]2[C@@H](C)[C@H](C)O)[C@@H](O)[C@H]1O` [mupirocin], for which the “selectivity for pathogenic over mammalian IleRS” value in data set [13] is on record as “about 8000 fold”.

For orientation: ΔTm means the change in melting temperature against a reference sample. For orientation: Kd means the free concentration of one partner at which half of the binding sites on the other are occupied at equilibrium, for simple one-to-one binding.
